Experimental data reported in PMC3983950 (Journal of medicinal chemistry, 2012).
Where two headings read alike, the source gives them in different places.

How the values were obtained:
ABCG2 = molecular target: T1, ABCG2 (Homo sapiens, UniProt Q9UNQ0); format: cell-based; conditions: for class: ranked by apparent affinity and maximal extent of inhibition; for ABCG2 inhibition (in words): at 2 and 10 µM
T1 sequence (Q9UNQ0 1-655): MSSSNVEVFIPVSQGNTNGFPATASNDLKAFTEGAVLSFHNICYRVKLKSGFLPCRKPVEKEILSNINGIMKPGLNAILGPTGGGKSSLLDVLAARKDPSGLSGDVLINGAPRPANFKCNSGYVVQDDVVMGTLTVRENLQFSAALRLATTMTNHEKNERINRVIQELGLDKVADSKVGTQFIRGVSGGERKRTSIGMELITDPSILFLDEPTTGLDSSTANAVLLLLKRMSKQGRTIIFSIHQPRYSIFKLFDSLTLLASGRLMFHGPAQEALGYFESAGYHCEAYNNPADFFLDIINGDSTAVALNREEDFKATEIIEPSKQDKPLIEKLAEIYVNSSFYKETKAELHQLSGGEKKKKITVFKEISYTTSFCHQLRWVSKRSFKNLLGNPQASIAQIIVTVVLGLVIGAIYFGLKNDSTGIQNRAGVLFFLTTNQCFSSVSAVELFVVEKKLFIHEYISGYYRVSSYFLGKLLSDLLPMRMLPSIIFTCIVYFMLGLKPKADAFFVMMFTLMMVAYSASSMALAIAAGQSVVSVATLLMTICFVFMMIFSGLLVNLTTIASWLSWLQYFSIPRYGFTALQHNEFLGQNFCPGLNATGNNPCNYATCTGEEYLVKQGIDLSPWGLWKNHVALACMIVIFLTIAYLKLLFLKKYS

[1] = tested on: HEK293-ABCG2 and HEK293-pcDNA3.1 cells; experiment: Cytotoxicity, MTT colorimetric assay, 72 h; format: cell-based, human; conditions: for IG50 (cytotoxicity, µM): concentration producing 50% inhibition of cell growth, MTT, 72 h
Method in brief: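 HEK293-ABCG2 and empty-vector HEK293-pcDNA3.1 cells (DMEM high glucose, 10% FBS, 0.75 mg/mL G418) seeded at 1 × 10^4 cells/well, attached 24 h at 37 °C, 5% CO2. Exposed 72 h to various concentrations of test compound (DMSO stock diluted in medium). MTT (5 mg/mL solution) added for 4 h, formazan dissolved in DMSO, A570 read. Triplicates; viability relative to 0.1% DMSO control (100%).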

class (ABCG2; Table 1)	SMILES	further results
3	COc1cccc(OC)c1C(=O)/C=C/c1ccccc1 [Compound 1]	–
3	COc1ccccc1/C=C/C(=O)c1c(OC)cccc1OC [Compound 2]	–
3	COc1cccc(/C=C/C(=O)c2c(OC)cccc2OC)c1 [Compound 3]	–
3	COc1cccc(OC)c1/C=C/C(=O)c1c(OC)cccc1OC [Compound 4]	–
3	COc1cc(OC)c(/C=C/C(=O)c2c(OC)cccc2OC)c(OC)c1 [Compound 5]	–
3	COc1ccc(/C=C/C(=O)c2c(OC)cccc2OC)c(OC)c1OC [Compound 6]	ABCG2 inhibition (in words) (ABCG2): no inhibition at all
3	COc1cc(OC)c(OC)cc1/C=C/C(=O)c1c(OC)cccc1OC [Compound 7]	–
3	COc1cc(/C=C/C(=O)c2c(OC)cccc2OC)cc(OC)c1OC [Compound 8]	ABCG2 inhibition (in words) (ABCG2): low inhibition
3	CCOc1cccc(OCC)c1C(=O)/C=C/c1c(OC)cc(OC)cc1OC [Compound 9]	–
3	CCOc1cccc(OCC)c1C(=O)/C=C/c1c(OC)cccc1OC [Compound 10]	ABCG2 inhibition (in words) (ABCG2): especially low, if any, inhibition
3	CCOc1cccc(OCC)c1C(=O)/C=C/c1ccc(OC)cc1OC [Compound 11]	–
3	COc1cc(OC)c(/C=C/C(=O)c2c(OC)cc(OC)cc2OC)c(OC)c1 [Compound 13]	–
3	COc1ccc(/C=C/C(=O)c2c(OC)cc(OC)cc2OC)c(OC)c1 [Compound 14]	–
3	COc1cc(OC)c(C(=O)/C=C/c2c(OC)cccc2OC)c(OC)c1 [Compound 15]	ABCG2 inhibition (in words) (ABCG2): especially low, if any, inhibition
3	COc1cccc(OC)c1/C=C/C(=O)c1ccccc1 [Compound 17]	ABCG2 inhibition (in words) (ABCG2): especially low, if any, inhibition
3	COc1cc(O)c(C(=O)/C=C/c2ccccc2OC)c(OC)c1 [Compound 30]	–
3	COc1cc(OC)c(/C=C/C(=O)c2c(O)cc(OC)cc2OC)c(OC)c1 [Compound 32]	–
3	COc1cc(O)c(C(=O)/C=C/c2ccc(OC)c(OC)c2OC)c(OC)c1 [Compound 34]	–
–	COc1ccc(/C=C/C(=O)c2cn(C)c3ccccc23)c(OC)c1 [Compound 35]	class (ABCG2; Table 2): 3
–	COc1cc(/C=C/C(=O)c2cn(C)c3ccccc23)cc(OC)c1OC [Compound 36]	class (ABCG2; Table 2): 3
–	COc1cc(OC)c(/C=C/C(=O)c2cn(C)c3ccccc23)c(OC)c1 [Compound 37]	IG50 (cytotoxicity, µM) [1]: 4.0 ± 0.2 µM; class (ABCG2; Table 2): 1 (Class 1 included high-affinity inhibitors (IC50 < 1 µM) producing a complete inhibition at both 2 and 10 µM)
–	COc1cccc(OC)c1/C=C/C(=O)c1cn(C)c2ccccc12 [Compound 38]	class (ABCG2; Table 2): 1 (Class 1 included high-affinity inhibitors (IC50 < 1 µM) producing a complete inhibition at both 2 and 10 µM)
–	COc1cc(OC)c(/C=C/C(=O)c2cn(C)c3ccc(OC)cc23)c(OC)c1 [Compound 39]	fold lower IG50 than compounds 27 and 38 [1]: 50 fold; IG50 (cytotoxicity, µM) [1]: 1.0 ± 0.1 µM; class (ABCG2; Table 2): 1 (Class 1 included high-affinity inhibitors (IC50 < 1 µM) producing a complete inhibition at both 2 and 10 µM)
–	COc1ccc(C(=O)/C=C/c2cn(C)c3ccccc23)c(OC)c1 [Compound 40]	class (ABCG2; Table 2): 3
–	COc1cc(OC)c(C(=O)/C=C/c2cn(C)c3ccccc23)c(OC)c1 [Compound 42]	class (ABCG2; Table 2): 3; ABCG2 inhibition (in words) (ABCG2): especially low, if any, inhibition
–	COc1cccc(OC)c1C(=O)/C=C/c1cn(C)c2ccccc12 [Compound 43]	class (ABCG2; Table 2): 3; ABCG2 inhibition (in words) (ABCG2): especially low, if any, inhibition
–	Cn1cc(/C=C/C(=O)c2cn(C)c3ccccc23)c2ccccc21 [Compound 44, 1,3-diindolylpropenone]	class (ABCG2; Table 2): 3

SMILES	class (ABCG2; Table 1)	further results
COc1ccc(/C=C/C(=O)c2ccc(OC)cc2OC)c(OC)c1 [Compound 12]	2 (Class 2 comprised high-affinity inhibitors producing an incomplete maximal inhibition (limited to 50–75%))	–
CCOc1cc(OCC)c(/C=C/C(=O)c2c(OCC)cc(OCC)cc2OCC)c(OCC)c1 [Compound 16]	2 (Class 2 comprised high-affinity inhibitors producing an incomplete maximal inhibition (limited to 50–75%))	–
COc1cc(/C=C/C(=O)c2ccc(OC)cc2O)cc(OC)c1 [Compound 18]	2 (Class 2 comprised high-affinity inhibitors producing an incomplete maximal inhibition (limited to 50–75%))	–
COc1ccc(C(=O)/C=C/c2ccc(OC)c(OC)c2)c(O)c1 [Compound 20]	2 (Class 2 comprised high-affinity inhibitors producing an incomplete maximal inhibition (limited to 50–75%))	–
COc1ccc(C(=O)/C=C/c2cc(OC)ccc2OC)c(O)c1 [Compound 23]	2 (Class 2 comprised high-affinity inhibitors producing an incomplete maximal inhibition (limited to 50–75%))	–
COc1ccc(C(=O)/C=C/c2c(OC)cccc2OC)c(O)c1 [Compound 25]	2 (Class 2 comprised high-affinity inhibitors producing an incomplete maximal inhibition (limited to 50–75%))	–
COc1ccc(C(=O)/C=C/c2ccc(OC)cc2OC)c(O)c1 [Compound 26]	2 (Class 2 comprised high-affinity inhibitors producing an incomplete maximal inhibition (limited to 50–75%))	–
COc1cc(O)c(C(=O)/C=C/c2c(OC)cccc2OC)c(OC)c1 [Compound 27]	1 (Class 1 included high-affinity inhibitors (IC50 < 1 µM) producing a complete inhibition at both 2 and 10 µM)	–
COc1cc(/C=C/C(=O)c2c(O)cc(OC)cc2OC)cc(OC)c1 [Compound 28]	1 (Class 1 included high-affinity inhibitors (IC50 < 1 µM) producing a complete inhibition at both 2 and 10 µM)	IG50 (cytotoxicity, µM) [1]: 6.0 ± 0.4 µM
COc1cc(O)c(C(=O)/C=C/c2ccccc2)c(OC)c1 [Compound 29]	2 (Class 2 comprised high-affinity inhibitors producing an incomplete maximal inhibition (limited to 50–75%))	–
COc1cccc(/C=C/C(=O)c2c(O)cc(OC)cc2OC)c1 [Compound 31]	1 (Class 1 included high-affinity inhibitors (IC50 < 1 µM) producing a complete inhibition at both 2 and 10 µM)	IG50 (cytotoxicity, µM) [1]: 10.0 ± 2.1 µM
COc1cc(O)c(C(=O)/C=C/c2cc(OC)c(OC)c(OC)c2)c(OC)c1 [Compound 33]	2 (Class 2 comprised high-affinity inhibitors producing an incomplete maximal inhibition (limited to 50–75%))	–
